Reference: ChEMBL document CHEMBL3593158, “Dirchromones: Cytotoxic Organic Sulfur Compounds Isolated from Dirca palustris” (J Nat Prod, 2015)
In brackets after ≈: the same amount, converted by molar mass. Activity calls are given as the source filed them. No cut-off for these calls is given here.

Assays:
Candida albicans = test: Antifungal activity against Candida albicans incubated for 24 hrs by microdilution method; assay type: functional, organism-based
Outline: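 Yeast tested by modified microdilution at 2 × 10^3 C. albicans per well in Sabouraud dextrose. Compounds were dissolved in DMSO, diluted in Sabouraud dextrose and added at increasing concentrations (final DMSO 0.1% v/v). Plates incubated 24 h at 37 °C.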

Escherichia coli = test: Antibacterial activity against Escherichia coli ATCC 25922 incubated for 24 hrs by microdilution method; assay type: functional, organism-based
Outline: (§1)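 Modified microdilution in nutrient broth with exponentially growing bacteria per well: E. coli at 5 × 10^3, S. aureus at 3.5 × 10^4. Increasing compound concentrations were dissolved in DMSO and diluted in broth (final DMSO 0.1% v/v). Plates incubated 24 h at 37 °C.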

[1] = Cytotoxicity against human WS1 cells assessed as inhibition of cell growth incubated for 48 hrs by Hoechst assay; assay type: cell-based; conditions: WS1, 48 h
Outline: (§2)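 Cells from ATCC, grown in MEM with Earle's salts, 10% fetal calf serum, vitamins, sodium pyruvate, nonessential amino acids and penicillin/streptomycin at 37 °C in humidified 5% CO2. 5 × 10^3 exponentially growing cells per well adhered for 16 h, then were exposed 48 h to increasing concentrations in medium (final DMSO 0.5% v/v). Hoechst staining read-out; IC50 is the concentration inhibiting growth by 50%.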

A549 [2] = test: Cytotoxicity against human A549 cells assessed as inhibition of cell growth incubated for 48 hrs by Hoechst assay; assay type: functional, cell-based; conditions: A549, 48 h; outline: as §2
[3] = Cytotoxicity against human DLD1 cells assessed as inhibition of cell growth incubated for 48 hrs by Hoechst assay; assay type: functional, cell-based; conditions: DLD-1, 48 h; outline: as §2
Staphylococcus aureus = test: Antibacterial activity against Staphylococcus aureus ATCC 25923 incubated for 24 hrs by microdilution method; assay type: functional; outline: as §1
A549 [4] = test: Selectivity index, ratio of IC50 for human A549 cells to IC50 for human DLD1 cells; assay type: functional
DLD-1 = test: Selectivity index, ratio of IC50 for human WS1 cells to IC50 for human DLD1 cells; assay type: functional

Row | Compound | Activity (Candida albicans) | Activity (Escherichia coli) | IC50 [1] [µM] | IC50 (A549 [2]) [µM] | IC50 [3] [µM] | MIC90 (Staphylococcus aureus; ATCC 25923, 24 h) [µg/mL] | MIC90 (Staphylococcus aureus) [µg/mL] | Ratio IC50 (A549 [4]) | Ratio IC50 (DLD-1)
1 | COc1cc2oc(/C=C/[S+](C)[O-])cc(=O)c2cc1OC (stereo not drawn) | inactive | inactive | > 10 | > 10 | 4.2 | 18.4 (≈ 62.5 µM) | – | – | –
2 | GENTAMICIN | – | – | – | – | – | – | 0.04 | – | –
3 | C[S+]([O-])/C=C/c1cc(=O)c2cc(O)ccc2o1 (stereo not drawn) | inactive | inactive | > 10 | > 10 | > 10 | 7.8 (≈ 31.2 µM) | – | – | –
4 | COc1ccc2oc(/C=C/[S+](C)[O-])cc(=O)c2c1 (stereo not drawn) | inactive | inactive | 6 | 9 | 1.1 | 4.1 (≈ 15.5 µM) | – | 8.2 | 5
5 | COc1ccc2c(=O)cc(/C=C/[S+](C)[O-])oc2c1O (stereo not drawn) | inactive | inactive | > 10 | > 10 | > 10 | 14 (≈ 49.9 µM) | – | – | –
6 | COc1cc([C@@H]2c3cc4c(cc3[C@@H](O[C@@H]3O[C@@H]5CO[C@@H](C)O[C@H]5[C@H](O)[C@H]3O)[C@H]3COC(=O)[C@H]23)OCO4)cc(OC)c1O [ETOPOSIDE] | – | – | > 10 | 0.48 | 3.3 | – | – | – | –
7 | COc1cc2oc(/C=C/[S+](C)[O-])cc(=O)c2cc1O (stereo not drawn) | inactive | inactive | > 10 | > 10 | > 10 | 14 (≈ 49.9 µM) | – | – | –
8 | COc1ccc2c(=O)cc(/C=C/[S+](C)[O-])oc2c1OC (stereo not drawn) | inactive | inactive | > 10 | > 10 | 3.3 | 18.4 (≈ 62.5 µM) | – | – | –
9 | C[S+]([O-])/C=C/c1cc(=O)c2ccccc2o1 (stereo not drawn) | inactive | inactive | 9 | 10 | 1 | 3.7 (≈ 15.8 µM) | – | 10 | 9
10 | COc1ccc2c(=O)cc(/C=C/[S+](C)[O-])oc2c1 (stereo not drawn) | inactive | inactive | 9 | 10.5 | 1.8 | 8.3 (≈ 31.4 µM) | – | 5.8 | 5
